Experimental data reported in ChEMBL document CHEMBL1156424, “Withaferin a strongly elicits IkappaB kinase beta hyperphosphorylation concomitant with potent inhibition of its kinase activity” (J Biol Chem, 2007).
Activity calls are given as the source filed them. No cut-off for these calls is given here.

Tests used:
[1] = biological target: T1, Inhibitor of nuclear factor kappa-B kinase subunit beta (Mus musculus) (UniProt O88351); experiment: Induction of IKK-beta-hyperphosphorylation in TNF-stimulated mouse L929sA cells at 2.8 ug/ml by Western blot
T1 sequence (whole entry): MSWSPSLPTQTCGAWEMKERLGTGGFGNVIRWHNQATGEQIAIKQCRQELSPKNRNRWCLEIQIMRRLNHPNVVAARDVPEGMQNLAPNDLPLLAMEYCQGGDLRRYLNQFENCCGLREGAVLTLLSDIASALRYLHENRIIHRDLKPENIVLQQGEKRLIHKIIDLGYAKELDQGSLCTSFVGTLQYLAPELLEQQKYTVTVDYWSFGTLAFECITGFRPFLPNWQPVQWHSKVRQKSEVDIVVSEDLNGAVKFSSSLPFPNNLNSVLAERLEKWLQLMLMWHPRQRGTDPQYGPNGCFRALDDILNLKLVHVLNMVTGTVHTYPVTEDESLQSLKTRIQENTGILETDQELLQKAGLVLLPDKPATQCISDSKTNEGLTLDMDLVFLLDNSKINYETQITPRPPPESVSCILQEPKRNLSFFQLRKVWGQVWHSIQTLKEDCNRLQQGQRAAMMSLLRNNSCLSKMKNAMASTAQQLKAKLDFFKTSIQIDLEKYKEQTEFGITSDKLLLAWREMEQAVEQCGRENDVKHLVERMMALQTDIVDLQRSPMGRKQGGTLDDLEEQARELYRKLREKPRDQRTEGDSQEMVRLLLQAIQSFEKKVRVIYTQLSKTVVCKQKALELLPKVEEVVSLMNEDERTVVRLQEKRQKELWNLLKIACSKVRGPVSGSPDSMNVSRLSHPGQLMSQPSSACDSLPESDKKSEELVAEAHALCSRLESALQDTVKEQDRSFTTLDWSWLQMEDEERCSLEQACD

[2] = (§1) Inhibition of TNF-induced NF-kappaB-mediated IL6 promoter expression in mouse L929sA cells by luciferase reporter gene assay; format: cell-based
Procedure, shortened: (§2)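 Stably transfected mouse L929sA cells carrying p(IL-6κB)350hu.IL6P-luc+ (NFκB-responsive elements in front of a minimal IL-6 promoter), pretreated 1 h with compound over a concentration range, then given 2000 IU/ml TNF for 6 h. Luciferase in lysates was normalized to co-expressed β-galactosidase (chemiluminescent) and protein.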

[3] = biological target: T1, Inhibitor of nuclear factor kappa-B kinase subunit beta (Mus musculus); experiment: Induction of IKK-beta-mediated IkappaBalpha degradation in TNF-stimulated mouse L929sA cells at 2.8 ug/ml by Western blot
Mus musculus [4] = experiment: Reduction of IL6 protein level in ip dosed zymosan-induced C57BL/6J mouse inflamed paw model measured 6 hrs after zymosan challenge; format: functional, organism-based
Procedure, shortened: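 Mice (six per group) pretreated ip with 0.5 mg/mouse in Me2SO, DEX 150 µg/mouse or Me2SO 60 µl/mouse, 30 min before footpad zymosan. Blood drawn by retro-orbital sinus puncture under isoflurane 6 h after zymosan; IL-6 quantified by 7TD1 cell growth-stimulation bioassay. Groups compared with control by ANOVA, p<0.05 significant.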

Mus musculus [5] = experiment: Antiinflammatory activity against ip dosed zymosan-induced C57BL/6J mouse inflamed paw model assessed as effect on paw swelling administered 30 mins before zymosan challenge; format: functional, organism-based
Procedure, shortened: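 Male/female not stated; 8-week-old C57BL/6J mice, 10 per group. 60 µl ip of 0.5 mg/mouse in Me2SO (vehicle group: Me2SO alone; DEX 150 µg/mouse as comparator), then 30 min later zymosan (15 mg/ml in PBS) sc into right footpad, left footpad uninjected. Thickness of both footpads measured by caliper at 6, 12, 24 and 48 h; read-out is injected minus non-injected difference.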

L929sA [6] = experiment: as §1; format: cell-based
Procedure, shortened: as §2

L929sA [7] = experiment: Reversal of inhibition of TNF-induced NFkappaB/DNA binding in mouse L929sA cells at 2.8 ug/ml in presence of 250 uM dithiothreitol by electrophoretic mobility shift assay; format: cell-based
Procedure, shortened: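 L929sA cells co-treated 1 h with 2.8 µg/ml and 250 µM DTT, then 2000 IU/ml TNF for 30 min. Equal protein from total extracts incubated 25 min with a 32P-labeled NFκB-specific oligonucleotide (labeled with [α-32P]dCTP by Klenow) for EMSA.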

[8] = biological target: T1, Inhibitor of nuclear factor kappa-B kinase subunit beta (Mus musculus); experiment: Reversal of induction of IKK-beta-hyperphosphorylation in TNF-stimulated mouse L929sA cells at 2.8 ug/ml in presence of 5 mM dithiothreitol

Row | Activity [8] | Compound | Activity [1] | IC50 [2] | Activity [3] | Activity (Mus musculus [4]) | Activity (Mus musculus [5]) | Efficacy (L929sA [6]) | Activity (L929sA [7])
1 |  | CC1=C(CO)C(=O)OC([C@@H](C)C2CCC3C4C(CC[C@@]32C)[C@@]2(C)C(=O)C=CC[C@]2(O)[C@H]2O[C@@H]42)C1 (some centres not stated) | inactive | 90 µM | inactive |  |  |  | 
2 |  | C[C@@H]1C[C@H]2[C@@H]3CCC4=CC(=O)C=C[C@]4(C)[C@@]3(F)[C@@H](O)C[C@]2(C)[C@@]1(O)C(=O)CO |  |  |  | Active | Active |  | 
3 |  | C=C1C(=O)O[C@@H]2C[C@@H](C)[C@@H]3C=CC(=O)[C@@]3(C)[C@@H](O)[C@H]12 [HELENALIN] |  | 2.5 µM |  |  |  |  | 
4 | Active | CC1=C(CO)C(=O)O[C@@H]([C@@H](C)[C@H]2CC[C@H]3[C@@H]4C[C@H]5O[C@]56[C@@H](O)C=CC(=O)[C@]6(C)[C@H]4CC[C@]23C)C1 [WITHAFERIN A] | Active | 0.25 µM | Active | Active | Active | 95% | Active
5 |  | CC1=C(C)C(=O)O[C@@H]([C@](C)(O)[C@H]2CC[C@H]3[C@@H]4[C@@H]5O[C@@H]5[C@@]5(O)CC=CC(=O)[C@]5(C)[C@H]4CC[C@]23C)C1 [WITHANOLIDE A] | inactive | 50 µM | inactive |  |  |  | 
